Laboratory results taken from ChEMBL document CHEMBL2016470, “Quinolinyl- and phenantridinyl-acetamides as bradykinin B1 receptor antagonists” (Bioorg Med Chem Lett, 2012).
Active and inactive are the calls of the source. No cut-off for these calls is given here.

Experiments:
Liver microsomes [1] = experiment: Intrinsic clearance in human liver microsomes assessed per gram of liver at 2.5 uM after 20 mins; type: ADME, Microsome
B1 bradykinin receptor [2] = target: T1, B1 bradykinin receptor (Rattus norvegicus, UniProt P97583); experiment: Antagonist activity at rat bradykinin B1 receptor; type: functional
T1 sequence (P97583 whole entry): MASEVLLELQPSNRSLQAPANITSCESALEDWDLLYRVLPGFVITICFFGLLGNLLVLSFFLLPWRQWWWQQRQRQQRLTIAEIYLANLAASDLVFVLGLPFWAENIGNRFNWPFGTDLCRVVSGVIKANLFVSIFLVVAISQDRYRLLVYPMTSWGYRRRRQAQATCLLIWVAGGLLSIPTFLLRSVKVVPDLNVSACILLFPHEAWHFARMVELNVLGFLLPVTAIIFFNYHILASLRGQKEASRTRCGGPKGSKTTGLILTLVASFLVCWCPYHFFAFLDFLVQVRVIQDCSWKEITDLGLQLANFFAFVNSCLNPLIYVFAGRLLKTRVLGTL

Liver microsomes [3] = experiment: Intrinsic clearance in rat liver microsomes assessed per gram of liver at 2.5 uM after 20 mins; type: ADME, Microsome
B1 bradykinin receptor [4] = target: T2, B1 bradykinin receptor (Homo sapiens, UniProt P46663); experiment: Binding affinity to human bradykinin B1 receptor
T2 sequence (P46663 whole entry): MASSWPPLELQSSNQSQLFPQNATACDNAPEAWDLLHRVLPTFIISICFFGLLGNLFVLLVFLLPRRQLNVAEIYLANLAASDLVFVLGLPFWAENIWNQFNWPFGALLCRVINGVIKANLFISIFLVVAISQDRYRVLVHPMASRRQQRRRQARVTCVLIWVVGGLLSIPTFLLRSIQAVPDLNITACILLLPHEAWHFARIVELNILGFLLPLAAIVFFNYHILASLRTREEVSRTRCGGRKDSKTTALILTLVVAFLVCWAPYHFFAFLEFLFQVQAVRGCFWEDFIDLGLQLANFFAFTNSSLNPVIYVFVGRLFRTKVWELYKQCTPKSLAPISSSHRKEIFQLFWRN

[5] = target: T3, B2 bradykinin receptor (Homo sapiens) (UniProt P30411); experiment: Antagonist activity at human bradykinin B2 receptor at 1 uM; type: functional; design: scale not given: the % may be the effect or the level left
T3 sequence (whole entry): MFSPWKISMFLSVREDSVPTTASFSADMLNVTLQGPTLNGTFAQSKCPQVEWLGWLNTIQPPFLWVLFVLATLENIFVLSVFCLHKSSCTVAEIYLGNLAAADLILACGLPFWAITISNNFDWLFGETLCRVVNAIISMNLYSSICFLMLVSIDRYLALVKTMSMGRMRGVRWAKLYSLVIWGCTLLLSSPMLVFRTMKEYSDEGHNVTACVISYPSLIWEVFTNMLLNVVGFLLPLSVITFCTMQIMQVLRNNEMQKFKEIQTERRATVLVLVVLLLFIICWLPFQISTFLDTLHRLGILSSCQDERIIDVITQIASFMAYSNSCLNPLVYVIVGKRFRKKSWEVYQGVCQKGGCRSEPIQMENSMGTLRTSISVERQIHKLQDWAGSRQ

Rattus norvegicus [6] = experiment: Antihyperalgesic activity in po dosed Sprague-Dawley rat assessed as decrease in CFA-induced joint pain administered 3 days post CFA challenge; type: functional, organism-based
How it was run: (§1)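 Knee monoarthritis induced by intra-articular CFA (0.1 ml); joint pain read as hind-limb weight-bearing deficit on an incapacitance tester (difference between un-injected and injected limbs as % of total hind-limb weight). Rats with post-CFA baseline 20–60% enrolled and randomized to equalize baselines; oral dosing on Day 3 post-CFA in 5% Tween 80 in saline; readings pre-dose and 0.5, 1, 2, 3, 4 h post-dose; change from baseline at maximum effect.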

Rattus norvegicus [7] = experiment: Antiinflammatory activity in po dosed Wistar rat pain model assessed as inhibition of DABK-induced paw oedema administered 120 mins before DABK challenge measured by plethysometric analysis; type: functional, organism-based
How it was run: (§2)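 Male Wistar rats, 120–150 g, LPS-pretreated; oral dosing in 5% (v/v) Tween 80 in saline before DABK injection. Paw volume by plethysmometer at 0, 10, 20, 30 min post-DABK; maximum edema volume taken. Percent inhibition from treated group means versus simultaneous vehicle means; ANOVA with Dunnett's test versus vehicle.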

Rattus norvegicus [8] = experiment: Antiinflammatory activity in Wistar rat pain model assessed as inhibition of DABK-induced paw oedema at 0.03 mg/kg, po administered 120 mins before DABK challenge measured by plethysometric analysis; type: functional; how it was run: as §2
Rattus norvegicus [9] = experiment: Antiinflammatory activity in Wistar rat pain model assessed as inhibition of DABK-induced paw oedema at 0.1 mg/kg, po administered 120 mins before DABK challenge measured by plethysometric analysis; type: functional; how it was run: as §2
Rattus norvegicus [10] = experiment: Antiinflammatory activity in Wistar rat pain model assessed as inhibition of DABK-induced paw oedema at 0.3 mg/kg, po administered 120 mins before DABK challenge measured by plethysometric analysis; type: functional; how it was run: as §2
Rattus norvegicus [11] = experiment: Antiinflammatory activity in Wistar rat pain model assessed as inhibition of DABK-induced paw oedema at 0.3 mg/kg, po administered 60 mins before DABK challenge; type: functional; how it was run: as §2
Rattus norvegicus [12] = experiment: Antiinflammatory activity in Wistar rat pain model assessed as inhibition of DABK-induced paw oedema at 1 mg/kg, po administered 60 mins before DABK challenge; type: functional; how it was run: as §2
Rattus norvegicus [13] = experiment: Antiinflammatory activity in Wistar rat pain model assessed as inhibition of DABK-induced paw oedema at 3 mg/kg, po administered 60 mins before DABK challenge; type: functional; conditions: read-out: INH; how it was run: as §2
Rattus norvegicus [14] = experiment: Antihyperalgesic activity in Sprague-Dawley rat assessed as decrease in CFA-induced joint pain at 1 to 3 mg/kg, po administered 3 days post CFA challenge; type: functional, organism-based; how it was run: as §1
Rattus norvegicus [15] = experiment: Antiinflammatory activity in Wistar rat pain model assessed as inhibition of DABK-induced paw oedema at 10 mg/kg, po administered 30 mins before DABK challenge measured by plethysometric analysis; type: functional; how it was run: as §2
Rattus norvegicus [16] = experiment: Antiinflammatory activity in Wistar rat pain model assessed as inhibition of DABK-induced paw oedema at 3 mg/kg, po administered 30 mins before DABK challenge measured by plethysometric analysis; type: functional; how it was run: as §2
Rattus norvegicus [17] = experiment: Antiinflammatory activity in Wistar rat pain model assessed as inhibition of DABK-induced paw oedema at 1 mg/kg, po administered 30 mins before DABK challenge measured by plethysometric analysis; type: functional; how it was run: as §2

SMILES | CLint (Liver microsomes [1]) [mL/min/g] | IC50 (B1 bradykinin receptor [2]) [nM] | CLint (Liver microsomes [3]) [mL/min/g] | Ki (B1 bradykinin receptor [4]) [nM] | also measured
Cc1cc(C)c(S(=O)(=O)N2c3ccccc3-c3ccccc3C2CC(=O)NCCc2ccc(C3=NCCN3)cc2)cc1C (centres undefined) | 16.4 | 21 | 2.7 | 2.9 | 
O=C(CC1CCc2ccccc2N1S(=O)(=O)c1ccc(Cl)c(Cl)c1)N[C@H]1CC[C@H](CCC2=NCCN2)CC1 (some centres undefined) | 9 |  | 0.6 | 4.3 | 
O=C(CC1C(=O)Nc2ccccc2N1S(=O)(=O)c1ccc(Cl)c(Cl)c1)Nc1ccccc1 (centres undefined) |  |  |  | 1400 | 
O=C(CC1c2ccccc2CCN1S(=O)(=O)c1ccc(Cl)c(Cl)c1)N[C@H]1CC[C@H](CCC2=NCCN2)CC1 (some centres undefined) | 12.5 |  | 1.1 | 1 | 
Cc1ccc(S(=O)(=O)N2c3ccccc3-c3ccccc3C2CC(=O)NCCc2ccc(C3=NCCN3)cc2)cc1 (centres undefined) | 12.9 | 52 | 1.5 | 4.7 | 
COc1cccc2c1-c1ccccc1N(S(=O)(=O)c1ccc(Cl)c(Cl)c1)C2CC(=O)N[C@H]1CC[C@H](CCN2CCCC2)CC1 (some centres undefined) | 1.1 | 43 | 1.8 | 8.9 | Activity [5]: 5.8%; Activity (Rattus norvegicus [6]): Dose-dependent effect; inhibition (Rattus norvegicus [7]): Dose-dependent effect; inhibition in vivo at 0.03 mg/kg (Rattus norvegicus [8]): 19%; inhibition in vivo at 0.1 mg/kg (Rattus norvegicus [9]): 27%; inhibition in vivo at 0.3 mg/kg (Rattus norvegicus [10]): 54%
O=C(CC1c2ccccc2CCN1S(=O)(=O)c1ccc(Cl)c(Cl)c1)Nc1ccc(N2CCC(N3CCCCC3)CC2)cc1 (centres undefined) |  |  |  | 138 | 
COc1ccc(S(=O)(=O)N2c3ccccc3-c3ccccc3C2CC(=O)NCCc2ccc(C3=NCCN3)cc2)cc1 (centres undefined) | 14.5 | 81 | 4.8 | 15.5 | 
O=C(CC1CCc2ccccc2N1S(=O)(=O)c1ccc(Cl)c(Cl)c1)Nc1ccc(N2CCC(N3CCCCC3)CC2)cc1 (centres undefined) |  |  |  | 628 | 
O=C(O)Cc1ccccc1Nc1c(Cl)cccc1Cl [DICLOFENAC] |  |  |  |  | inhibition in vivo at 0.3 mg/kg (Rattus norvegicus [11]): 23%; inhibition in vivo at 1 mg/kg (Rattus norvegicus [12]): 24%; inhibition in vivo at 3 mg/kg (Rattus norvegicus [13]): 35%; Activity (Rattus norvegicus [14]): Active
COc1ccc2cc(S(=O)(=O)N[C@H](CC(=O)N[C@H](Cc3ccc(CN4[C@H](C)CCC[C@@H]4C)cc3)C(=O)N(C)C(C)C)c3ccc4c(c3)OCO4)ccc2c1 |  |  |  |  | inhibition in vivo at 10 mg/kg (Rattus norvegicus [15]): 30%; inhibition in vivo at 3 mg/kg (Rattus norvegicus [16]): 16%; inhibition in vivo at 1 mg/kg (Rattus norvegicus [17]): 6%; Activity (Rattus norvegicus [14]): Active

More lines, main results first:

CLint (Liver microsomes [1]) [mL/min/g] | IC50 (B1 bradykinin receptor [2]) [nM] | CLint (Liver microsomes [3]) [mL/min/g] | Ki (B1 bradykinin receptor [4]) [nM] | SMILES | also measured
8 | 42 | 3.9 | 9.1 | O=C(CC1c2cc(F)cc(F)c2-c2ccccc2N1S(=O)(=O)c1ccc(Cl)c(Cl)c1)NCCc1ccc(C2=NCCN2)cc1 (centres undefined) | 
1 | 21 | 2.6 | 1.7 | COc1cccc2c1-c1ccccc1N(S(=O)(=O)c1ccc(Cl)c(Cl)c1)C2CC(=O)NCCc1ccc(C2=NCCN2)cc1 (centres undefined) | 
 |  |  | 480 | O=C(CC1COc2ccccc2N1S(=O)(=O)c1ccc(Cl)c(Cl)c1)NCCc1ccc(C2=NCCN2)cc1 (centres undefined) | 
16.8 |  | 7.4 | 166 | O=C(CC1CCc2ccccc2N1S(=O)(=O)c1ccc(Cl)c(Cl)c1)NCCN1CCN(c2ccncc2)CC1 (centres undefined) | 
9.8 | 28 | 2.5 | 3.1 | O=C(CC1c2ccccc2-c2ccccc2N1S(=O)(=O)c1ccc(Cl)c(Cl)c1)NCCc1ccc(C2=NCCN2)cc1 (centres undefined) | 
4.2 |  | 1.9 | 2.2 | O=C(CC1c2ccccc2CCN1S(=O)(=O)c1ccc(Cl)c(Cl)c1)NCCc1ccc(C2=NCCN2)cc1 (centres undefined) | 
5.5 | 45 | 1.6 | 1.2 | O=C(CC1c2cc(F)ccc2-c2ccccc2N1S(=O)(=O)c1ccc(Cl)c(Cl)c1)NCCc1ccc(C2=NCCN2)cc1 (centres undefined) | 
7.1 |  | 2.6 | 6.3 | O=C(CC1CCc2ccccc2N1S(=O)(=O)c1ccc(Cl)c(Cl)c1)NCCc1ccc(C2=NCCN2)cc1 (centres undefined) | 
 |  |  | 481 | O=C(CC1Cc2ccccc2CN1S(=O)(=O)c1ccc(Cl)c(Cl)c1)NCCc1ccc(C2=NCCN2)cc1 (centres undefined) | 
13.1 |  | 2.4 | 3.8 | O=C(CC1c2ccccc2CCN1S(=O)(=O)c1ccc(Cl)c(Cl)c1)N1CCC(Cc2ccc(C3=NCCN3)cc2)CC1 (centres undefined) | 
